What was measured:
E. coli K12 [1] = experiment: Inner membrane permeabilization assay; assay type: cell-based, Escherichia coli; conditions: E. coli K12, 0.5, 1 and 2X MIC, monitored for 180 mins, absorbance 415 nm, 37 °C, triplicate
Procedure, shortened: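 Assay for β-galactosidase release into the medium using ONPG as substrate, adapted from a published method. Test compound was dissolved in PBS at 1 mg/mL, annealed at 80 °C for 30 min, aged overnight, then diluted in PBS or media. Controls were polymyxin B (positive) and bacteria with ONPG and PBS (negative). o-Nitrophenol absorbance at 415 nm was read at intervals at 37 °C.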

A. baumannii [2] = experiment: Membrane permeability, PI uptake; assay type: cell-based, Acinetobacter baumannii; conditions: 1 and 2X MIC, 2 hours
Procedure, shortened: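 Bacteria washed and resuspended at 0.3 McFarland in 5 mM HEPES/20 mM glucose, pH 7.4, with propidium iodide at 7.5 μg/mL final. Test compound was given to MRSA JE2 at 0.5, 1 and 2X MIC and to A. baumannii at 1 and 2X MIC. Controls were untreated cells, polymyxin B and daptomycin. Incubated 2 h at 37°C; fluorescence read at ex 535 nm/em 615 nm.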

E. coli K12 [3] = experiment: Zeta potential of treated bacteria by DLS; assay type: cell-based, Escherichia coli; conditions: E. coli K12, PAs at 10X MIC
A. baumannii [4] = experiment: Membrane depolarization, DiSC 3; assay type: cell-based, Acinetobacter baumannii; conditions: 1 and 2X MIC, 2 hours
Procedure, shortened: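 Cells suspended at 0.5 McFarland in 5 mM HEPES/20 mM glucose, pH 7.4, with DiSC3(5) at 1 μM final. Test compound at 1 and 2X MIC; controls were untreated cells, polymyxin B and daptomycin. Incubated 2 h at 37°C. Fluorescence read at ex 622 nm/em 670 nm; dye release into medium raises signal.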

MRSA JE2 = experiment: Zeta potential of treated bacteria by DLS; assay type: cell-based, Staphylococcus aureus; conditions: 1 hour treatment
Procedure, shortened: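 Bacteria were cultured 18–20 h, resuspended in PBS and adjusted to 5 X 10^7 CFU/mL. They were treated 1 h with test compound at 10X MIC; test compound was pre-annealed in PBS and aged overnight. Controls were untreated cells, polymyxin B and daptomycin. Zeta potential was then measured by DLS at 25 °C.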

Row | Substance | order of membrane permeability (ONPG) (E. coli K12 [1]) | PI intensity (membrane permeability) (A. baumannii [2]) | change of bacterial zeta potential (E. coli K12 [3]) | order of activity, DiSC 3(5) (A. baumannii [4]) | change of bacterial zeta potential (MRSA JE2)
1 | Polymyxin B [PMB] | PMB > PA 26 > PA 3 > PA 9 | significant increase in PI intensity | does not show a notable change | PA 26 > PMB > PA 9 | 
2 | daptomycin |  |  |  |  | induces (slightly) the zeta potential to be more negative

— paper PMC10939825 (Chemistry (Weinheim an der Bergstrasse, Germany), 2024)
